Data on 1 compound can be found in ChEMBL document CHEMBL4406881, “Design, synthesis and biological evaluation of benzoylacrylic acid shikonin ester derivatives as irreversible dual inhibitors of tubulin and EGFR” (Bioorg Med Chem, 2019).

Active and inactive are the calls of the source. The rule behind the calls is not given here.

The subject of data set [1] is A549. Nature of the data set: Induction of apoptosis in human A549 cells assessed as caspase-9 cleavage expression at 2 to 8 uM after 24 hrs by Western blot analysis. It counts as functional, cell-based. The gist of the method: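 Western blot of A549 cells treated for 24 h. Lysates in RIPA buffer were run on SDS-PAGE and transferred to PVDF. Primary antibody at 1:1000 overnight at 4 °C, secondary antibody at 1:3000-1:5000 for 1 h, ECL detection. Densitometry was normalised to GAPDH; mean ± S.E.M. from three independent experiments.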
(In general: In western blotting, separated proteins are transferred to a membrane and probed.)

For data set [2], the system named is A549. The data set can be described thus: Induction of apoptosis in human A549 cells assessed as viable cells at 8 uM after 12 hrs by Annexin-V/PI staining based flow cytometry analysis (reference value: 88.4%). It counts as functional. Conditions: A549, 12 h, read-out: Activity. The gist of the method: (§1)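 A549 cells seeded overnight at 37 °C, 5% CO2, then exposed to 0, 2, 4, 8 or 12 µM for 24 h (dose series) or 8 µM for 0, 12, 24, 36 h (time series). Harvested, PBS-washed, stained with Annexin V-FITC and PI in binding buffer 15 min at room temperature in the dark, analysed by flow cytometry; three independent experiments.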
(In general: In flow cytometry, cells or beads pass a laser one at a time.)

In data set [3] the target is Epidermal growth factor receptor (Homo sapiens, UniProt P00533). Nature of the data set: Potency index, ratio of shi-konin IC50 to compound IC50 for inhibition of C-terminal His-tagged N-terminal GST-tagged human EGFR (668 to 1210 residues) expressed in baculovirus infected Sf9 cells after 30 mins in presence of gamma-[32p-ATP] binding assay.
In data set [4] the test system is A549. The data set can be described thus: Induction of apoptosis in human A549 cells assessed as early apoptotic cells at 2 uM after 24 hrs by Annexin-V/PI staining based flow cytometry analysis (reference value: 1.15%). It counts as functional.
Data set [5] has as its system A549. The data set can be described thus: Cell cycle arrest in human A549 cells assessed as downregulation of CDK2 expression at 2 to 8 uM by immunoblot analysis. It counts as functional, cell-based. The method, boiled down: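 A549 lysates in RIPA buffer with protease inhibitors were run on SDS-PAGE and blotted to PVDF. Membranes were probed overnight at 4 °C with primary antibody at 1:1000, then secondary antibody at 1:3000-1:5000 for 1 h, and detected by ECL. Band intensity was normalised to GAPDH. Results are mean ± S.E.M. from three independent experiments.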

Data set [6] relates to A549. Nature of the data set: Induction of apoptosis in human A549 cells assessed as late apoptotic cells at 2 uM after 24 hrs by Annexin-V/PI staining based flow cytometry analysis (reference value: 5.69%). It counts as functional.
Data set [7] concerns A549. Nature of the data set: Cell cycle arrest in human A549 cells assessed as accumulation at S phase at 8 uM after 24 hrs by RNAse A/ PI staining based flow cytometric analysis (reference value: 19.66%). It counts as functional. The method, boiled down: (§2)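 A549 cells at 5.0×10^4 per well were grown 12 h at 37 °C. Treatment was 0, 2, 4 or 8 µM for 24 h, or 8 µM for 0, 12, 24 or 36 h. Cells were fixed in 70% ethanol at −20 °C for at least 12 h, then stained in PBS with 0.1 mg/mL RNase A and 5 µg/mL PI. At least 10,000 events per sample were collected by flow cytometry to give G0/G1, S and G2/M percentages.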

The test system of data set [8] is A549. The data set can be described thus: Cell cycle arrest in human A549 cells assessed as accumulation at G1 phase at 8 uM after 36 hrs by RNAse A/ PI staining based flow cytometric analysis (reference value: 67.69%). It counts as functional. The gist of the method: as §2
The subject of data set [9] is A549. Nature of the data set: Induction of apoptosis in human A549 cells assessed as late apoptotic cells at 8 uM after 36 hrs by Annexin-V/PI staining based flow cytometry analysis (reference value: 6.55%). It counts as functional. The method, boiled down:
as §1

Data set [10] concerns A549. The data set can be described thus: Induction of apoptosis in human A549 cells assessed as necrotic cells after at 2 uM 24 hrs by Annexin-V/PI staining based flow cytometry analysis (reference value: 1.81%). The format is functional. The method, boiled down: as §1
The subject of data set [11] is A549. Nature of the data set: Cell cycle arrest in human A549 cells assessed as accumulation at S phase at 8 uM after 24 hrs by RNAse A/ PI staining based flow cytometric analysis (reference value: 17.23%). It counts as functional. The gist of the method: as §2
The subject of another data set is NCI-H460. The data set can be described thus: Antiproliferative activity against human H460 cells assessed as reduction in cell viability after 24 hrs by MTT assay. It counts as functional, cell-based. Conditions: NCI-H460, 24 h. The gist of the method:
(§3)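 MTT colorimetric assay. Cells in log phase in medium with 10% FBS were seeded at 10⁴ cells/well and left overnight at 37 °C, 5% CO₂ to reattach. Compounds were added at 0.1, 1, 10 and 100 μM in 10% FBS for 24 h. IC50 reported as mean ± SD of three independent experiments.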
A general note: Formazan colour is commonly taken as a measure of viable cells.

Data set [12] has as its system A549. The data set can be described thus: Cell cycle arrest in human A549 cells assessed as accumulation at G2/M phase at 8 uM after 24 hrs by RNAse A/ PI staining based flow cytometric analysis (reference value: 9.47%). The format is functional. The method, boiled down:
as §2

A further data set concerns NCI-H1975. The data set can be described thus: Antiproliferative activity against human NCI-H1975 cells assessed as reduction in cell viability after 24 hrs by MTT assay. It counts as functional, cell-based. As to conditions: NCI-H1975, 24 h. The method, boiled down:
as §3

The nature of data set [13]: Toxicity in ip dosed Balb/c mouse xenografted with human A549 cells assessed as effect on body weight at 2 to 4 mg/kg, ip administered once every two days for 32 days and measured for every 2 days. The format is organism-based. Conditions: in vivo. The method, boiled down:
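Female BALB/c nude mice (5-6 weeks) received 6×10^6 A549 cells s.c. in the flank. After two weeks (tumours ~90 mm³) they were split into 5 groups (n = 8). Dosing was 2 or 4 mg/kg, dissolved in DMSO, i.p. once every two days for 16 doses; DMSO vehicle served as control. Body weight and tumour volume (L×S²/2) were recorded every two days; mice were killed at day 32.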

For data set [14], the system named is A549. The data set can be described thus: Cell cycle arrest in human A549 cells assessed as accumulation at G1 phase at 4 uM after 24 hrs by RNAse A/ PI staining based flow cytometric analysis (reference value: 73.30%). It counts as functional. The gist of the method:
as §2

A further data set deals with Tubulin (Homo sapiens) (UniProt P68371+Q9H4B7+P0DPH7+P68366+Q13509+Q71U36+P04350+Q3ZCM7+P07437+P68363+Q9BQE3+Q6PEY2+Q13885+Q9BVA1+Q9BUF5). Nature of the data set: Inhibition of microtubule polymerization in human A549 cells assessed as polymerized tubulin expression at 8 uM after 24 hrs by immuno blot analysis (reference value: 0.85). The format is cell-based. The method, boiled down: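 Cells were lysed in hypotonic buffer 5 min at 37 °C and centrifuged 10000 rpm, 10 min, 25 °C. Soluble (supernatant) and polymerised (pellet) tubulin fractions were resolved by SDS-PAGE in equal amounts and immunoblotted for β-tubulin.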

Data set [15] deals with A549. Nature of the data set: Cell cycle arrest in human A549 cells assessed as accumulation at G2/M phase at 8 uM after 24 hrs by RNAse A/ PI staining based flow cytometric analysis (reference value: 12.65%). The format is functional. The gist of the method:
as §2

The test system of data set [16] is A549. Nature of the data set: Cell cycle arrest in human A549 cells assessed as accumulation at G1 phase at 8 uM after 24 hrs by RNAse A/ PI staining based flow cytometric analysis (reference value: 67.69%). It counts as functional. The method, boiled down:
as §2

Chain of Epidermal growth factor receptor (P00533 whole entry, the tested form may be a part): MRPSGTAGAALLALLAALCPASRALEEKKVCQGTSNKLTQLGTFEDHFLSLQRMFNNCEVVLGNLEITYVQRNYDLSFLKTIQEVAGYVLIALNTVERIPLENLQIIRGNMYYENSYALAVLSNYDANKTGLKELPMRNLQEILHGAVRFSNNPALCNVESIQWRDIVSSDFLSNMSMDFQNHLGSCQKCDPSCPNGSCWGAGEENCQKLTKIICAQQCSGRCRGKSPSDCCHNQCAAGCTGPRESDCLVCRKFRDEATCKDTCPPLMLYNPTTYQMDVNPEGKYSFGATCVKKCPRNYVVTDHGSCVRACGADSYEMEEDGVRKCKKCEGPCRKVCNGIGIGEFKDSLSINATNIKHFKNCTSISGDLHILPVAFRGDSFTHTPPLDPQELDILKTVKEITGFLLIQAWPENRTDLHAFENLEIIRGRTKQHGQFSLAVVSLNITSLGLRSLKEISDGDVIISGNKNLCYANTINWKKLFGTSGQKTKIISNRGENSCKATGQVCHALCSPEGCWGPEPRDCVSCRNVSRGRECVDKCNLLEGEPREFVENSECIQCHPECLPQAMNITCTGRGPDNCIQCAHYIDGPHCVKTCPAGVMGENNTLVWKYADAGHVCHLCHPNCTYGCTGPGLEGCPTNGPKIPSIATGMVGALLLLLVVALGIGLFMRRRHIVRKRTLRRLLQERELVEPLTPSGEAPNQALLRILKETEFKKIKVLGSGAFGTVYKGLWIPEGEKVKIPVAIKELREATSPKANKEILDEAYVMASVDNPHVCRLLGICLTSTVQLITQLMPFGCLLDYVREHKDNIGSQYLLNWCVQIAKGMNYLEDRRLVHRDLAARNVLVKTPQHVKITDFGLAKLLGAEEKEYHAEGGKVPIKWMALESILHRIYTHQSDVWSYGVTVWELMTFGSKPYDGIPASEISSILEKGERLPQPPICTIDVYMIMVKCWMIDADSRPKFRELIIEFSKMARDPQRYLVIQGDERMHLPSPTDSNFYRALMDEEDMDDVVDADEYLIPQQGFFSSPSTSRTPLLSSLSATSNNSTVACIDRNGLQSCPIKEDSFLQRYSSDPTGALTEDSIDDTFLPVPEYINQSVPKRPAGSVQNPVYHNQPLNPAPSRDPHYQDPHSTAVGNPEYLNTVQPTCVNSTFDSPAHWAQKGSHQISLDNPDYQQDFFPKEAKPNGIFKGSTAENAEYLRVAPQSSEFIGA

Take `CC(C)=CC[C@@H](OC(=O)/C=C\C(=O)c1ccc(F)cc1)C1=CC(=O)c2c(O)ccc(O)c2C1=O`: the outcome in the data set with A549 [1] and in the data set with A549 [5] was Active. Besides, the viability at 8 µM in the data set on A549 [2] was 79%. The Ratio IC50 in data set [3] was found to be 6. For the same compound, the Activity was found to be 4.62% with A549 [4]; 9.45% in the data set on A549 [6]; 23.66% in the data set with A549 [7]; 30.88% in the data set with A549 [8]; 41% in the data set with A549 [9]; 2.2% in the data set on A549 [10]. Moreover, the Activity is 19.66% in the data set on A549 [11]; 33.01% in the data set with A549 [12]; “Non-Toxic” in data set [13]; 59.17% in the data set with A549 [14]; 33.75% in the data set on A549 [15]; 42.59% in the data set on A549 [16]. Besides, the IC50 (as a rule, the concentration needed to halve the response being measured) in the data set with NCI-H460 came out at 5.61 µM; in the data set on NCI-H1975 it was 9.43 µM. In addition, the fold change (FC) at Tubulin (Homo sapiens) was determined as 0.69.
